# Test results as given in ChEMBL document CHEMBL5325493, “Discovery of AD258 as a Sigma Receptor Ligand with Potent Antiallodynic Activity” (J Med Chem, 2023).
# The source made the active and inactive calls. The calls are words filed in the database; no cut-off is given here.
# Assays:
# [1] = Cytotoxicity against HCE cells assessed as reduction in cell viability at above 20 uM incubated for 1 hr by MTT assay; format: toxicity, cell-based; conditions: human
# Method in brief: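 HCE cells in MEM with 10% FBS, grown to 80–90% confluence. Exposed to compounds in free medium for 20 h. MTT (5 mg/mL in PBS, 1:5 of medium volume) then added for 1 h; formazan dissolved in DMSO and read at 540 nm. Viability expressed as % of untreated cells; three independent experiments.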
# [2] = Cytotoxicity against HCE cells at 50 to 100 uM […] by LDH assay; format: toxicity, cell-based; conditions: human, 1.25 h, dose 50-100 µM
# [3] = tested on: Mus musculus; test: Anti-allodynic activity against capsaicin-induced d sc dosed wild type CD1 mouse allodynia model assessed as reversal of capsaicin induced hypersensitivity by measuring latency value preincubated for 30 mins followed by capsaicin addition (reference value: 13.51 +/- 1.93 sec); format: functional; conditions: dose 10-40 mg/kg
# [4] = tested on: Mus musculus; test: Anti-allodynic activity against capsaicin-induced wild type CD1 mouse allodynia model assessed as reversal of capsaicin induced hypersensitivity by measuring latency value at 20 mg/kg, sc preincubated for 5 with […] followed by compound addition for 30 mins prior to capsaicin stimulation; format: functional, organism-based
# [5] = Cytotoxicity against HCE cells assessed as reduction in cell viability at 100 uM […] by MTT assay; format: toxicity, cell-based; conditions: human
# [6] = tested on: Mus musculus; test: Anti-allodynic activity against capsaicin-induced wild type CD1 mouse allodynia model assessed as reversal of capsaicin induced hypersensitivity by measuring latency value at 10 mg/kg, sc preincubated for 5 with […] followed by compound addition for 30 mins prior to capsaicin stimulation; format: functional, organism-based
# [7] = tested on: Mus musculus; test: Anti-allodynic activity against capsaicin-induced wild type CD1 mouse allodynia model assessed as reversal of capsaicin induced hypersensitivity by measuring latency value at 5 mg/kg, sc preincubated for 30 mins followed by capsaicin addition (reference value: 13.51 +/- 1.93 sec); format: functional, organism-based
# [8] = tested on: Mus musculus; test: Anti-allodynic activity against capsaicin-induced wild type CD1 mouse allodynia model assessed as reversal of capsaicin induced hypersensitivity by measuring latency value at 40 mg/kg, sc preincubated for 5 with […] followed by compound addition for 30 mins prior to capsaicin stimulation; format: functional, organism-based
# Method in brief: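 Female CD1 mice, 25–30 g, acclimated at least 1 week. Mechanical allodynia induced by intraplantar capsaicin; read-out is response latency to mechanical stimulation of the paw. Compound given s.c.; the S1R agonist PRE-084 (32 mg/kg, s.c.) was co-administered to test reversal. Values are mean ± SEM from 6–9 animals per group.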
# [9] = target: Sigma non-opioid intracellular receptor 1 (Rattus norvegicus) (UniProt Q9R0C9); test: Selectivity ratio of Ki for binding affinity to rat liver homogenate S1R incubated for 2 hrs in absence of phenytoin to Ki for binding affinity to rat liver homogenate S1R incubated for 2 hrs in presence of phenytoin; format: tissue-based
# [10] = Toxicity in wild type CD1 mouse assessed as effect on motor coordination at 60 mg/kg, sc measured upto 240 mins by rotarod test; format: organism-based; conditions: in vivo, 4 h
# Method in brief: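 Female CD1 mice, 25–30 g. Latency to fall from the rotarod was recorded immediately before and several times after s.c. dosing, over 4 h; vehicle was DMSO 5% in saline. Mean ± SEM from 6–7 animals; 2-way repeated measures ANOVA followed by Student–Newman–Keuls test against time 0.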
# [11] = target: Sigma non-opioid intracellular receptor 1 (Rattus norvegicus, UniProt Q9R0C9); test: Displacement of [3H]-(+)-pentazocine from rat liver homogenate S1R incubated for 120 mins by liquid scintillation counting method; format: tissue-based
# [12] = target: Sigma non-opioid intracellular receptor 1 (Homo sapiens, UniProt Q99720); test: Binding affinity to S1R (unknown origin)
# Method in brief: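 Rat liver homogenates from male Sprague Dawley rats in 50 mM Tris pH 8. […] Incubated 120 min at 37 °C, then filtration and scintillation counting. Ki is the mean ± SD of at least two experiments in duplicate.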
# [13] = target: Sigma intracellular receptor 2 (Homo sapiens, UniProt Q5BJF2); test: Binding affinity to S2R (unknown origin)
# [14] = tested on: Mus musculus; test: Anti-allodynic activity against capsaicin-induced wild type CD1 mouse allodynia model assessed as reversal of capsaicin induced hypersensitivity by measuring latency value at 0.6 to 1.25 mg/kg, sc preincubated for 30 mins followed by capsaicin addition (reference value: 13.51 +/- 1.93 sec); format: functional, organism-based; conditions: dose 0.6-1.25 mg/kg
# [15] = target: Delta-type opioid receptor (Homo sapiens) (UniProt P41143); test: Inhibition of DOR (unknown origin) at 1 uM relative to control
# [16] = target: Kappa-type opioid receptor (Homo sapiens) (UniProt P41145); test: Inhibition of KOR (unknown origin) at 1 uM relative to control
# Method in brief: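 Nonspecific binding defined with 10 µM naloxone. Filtration through PEI-presoaked filters, then scintillation counting.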
# [17] = target: Mu-type opioid receptor (Homo sapiens) (UniProt P35372); test: Inhibition of MOR (unknown origin) at 1 uM relative to control
# [18] = tested on: Mus musculus; test: Anti-allodynic activity against capsaicin-induced wild type CD1 mouse allodynia model assessed as reversal of capsaicin induced hypersensitivity by measuring latency value at 1.25 mg/kg, sc preincubated for 5 with […] followed by compound addition for 30 mins prior to capsaicin stimulation; format: functional, organism-based
# [19] = target: Cannabinoid receptor 2 (Homo sapiens) (UniProt P34972); test: Inhibition of CB2 (unknown origin) at 1 uM relative to control
# Method in brief: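 Membranes from CHO-K1 cells expressing human CB2, 30 µg per sample, in modified HEPES pH 7.0. […] Nonspecific binding with 10 µM R(+)-WIN-55,212-2. Compound tested at 1 µM; bound radioligand counted after filtration.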
# [20] = Toxicity in wild type CD1 mouse assessed as effect on motor coordination at 1.25 mg/kg, sc measured upto 240 mins by rotarod test; format: organism-based; conditions: in vivo, time < 240 hrs
# Method in brief: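 Female CD1 mice on rotarod; latency to fall recorded immediately before and at several times over 4 h after s.c. dosing. Vehicle was 5% DMSO in saline; pregabalin 60 mg/kg s.c. served as the motor-deficit control. Mean ± SEM from 6–7 animals, analysed by 2-way repeated-measures ANOVA with Student–Newman–Keuls test.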
# [21] = target: Cannabinoid receptor 1 (Homo sapiens) (UniProt P21554); test: Inhibition of CB1 (unknown origin) at 1 uM relative to control
# Method in brief: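 Membranes from rat Chem-1 cells expressing human recombinant CB1, 5 µg per sample, in modified HEPES pH 7.4. […] Nonspecific binding with 10 µM CP 55,940. Compound tested at 1 µM; filtration and counting of specifically bound radioligand.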
# Sigma intracellular receptor 2, sequence (Q5BJF2 whole entry): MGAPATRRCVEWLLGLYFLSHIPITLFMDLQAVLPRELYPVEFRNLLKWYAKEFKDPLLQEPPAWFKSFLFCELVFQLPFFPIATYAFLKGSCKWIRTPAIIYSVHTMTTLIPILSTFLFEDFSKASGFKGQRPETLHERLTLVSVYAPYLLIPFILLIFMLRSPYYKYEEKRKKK
# Sigma non-opioid intracellular receptor 1 (Homo sapiens, UniProt Q99720), sequence (Q99720 whole entry): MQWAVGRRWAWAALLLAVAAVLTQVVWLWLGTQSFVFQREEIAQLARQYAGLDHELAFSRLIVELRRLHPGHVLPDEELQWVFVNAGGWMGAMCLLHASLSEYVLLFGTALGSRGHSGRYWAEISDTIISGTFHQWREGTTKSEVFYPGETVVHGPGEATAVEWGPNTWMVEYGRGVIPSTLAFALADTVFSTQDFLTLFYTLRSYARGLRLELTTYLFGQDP
# Kappa-type opioid receptor (Homo sapiens), sequence (P41145 whole entry): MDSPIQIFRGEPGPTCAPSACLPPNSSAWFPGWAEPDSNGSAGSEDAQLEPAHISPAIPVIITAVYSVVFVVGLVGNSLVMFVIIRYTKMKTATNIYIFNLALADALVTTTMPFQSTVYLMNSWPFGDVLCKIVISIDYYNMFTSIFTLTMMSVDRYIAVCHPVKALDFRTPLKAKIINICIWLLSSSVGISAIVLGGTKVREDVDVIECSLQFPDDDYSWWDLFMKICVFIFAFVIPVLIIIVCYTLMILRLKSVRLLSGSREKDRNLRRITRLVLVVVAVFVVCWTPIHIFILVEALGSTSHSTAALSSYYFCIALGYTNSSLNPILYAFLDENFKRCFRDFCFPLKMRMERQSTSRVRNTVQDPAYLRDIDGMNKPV
# Cannabinoid receptor 1 (Homo sapiens), sequence (P21554 whole entry): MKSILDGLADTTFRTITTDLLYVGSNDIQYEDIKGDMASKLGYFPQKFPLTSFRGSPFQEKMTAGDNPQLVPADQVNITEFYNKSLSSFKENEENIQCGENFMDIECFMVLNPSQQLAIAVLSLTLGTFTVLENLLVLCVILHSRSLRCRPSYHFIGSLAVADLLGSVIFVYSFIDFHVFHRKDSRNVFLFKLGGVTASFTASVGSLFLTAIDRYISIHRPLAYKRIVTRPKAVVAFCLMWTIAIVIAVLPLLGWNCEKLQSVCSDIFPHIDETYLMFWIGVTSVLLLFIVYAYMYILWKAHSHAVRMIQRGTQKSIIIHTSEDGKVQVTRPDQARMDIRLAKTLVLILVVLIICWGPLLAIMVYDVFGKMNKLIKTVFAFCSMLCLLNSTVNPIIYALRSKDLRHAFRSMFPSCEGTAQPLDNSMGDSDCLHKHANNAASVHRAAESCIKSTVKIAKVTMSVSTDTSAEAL
# Mu-type opioid receptor (Homo sapiens), sequence (P35372 whole entry): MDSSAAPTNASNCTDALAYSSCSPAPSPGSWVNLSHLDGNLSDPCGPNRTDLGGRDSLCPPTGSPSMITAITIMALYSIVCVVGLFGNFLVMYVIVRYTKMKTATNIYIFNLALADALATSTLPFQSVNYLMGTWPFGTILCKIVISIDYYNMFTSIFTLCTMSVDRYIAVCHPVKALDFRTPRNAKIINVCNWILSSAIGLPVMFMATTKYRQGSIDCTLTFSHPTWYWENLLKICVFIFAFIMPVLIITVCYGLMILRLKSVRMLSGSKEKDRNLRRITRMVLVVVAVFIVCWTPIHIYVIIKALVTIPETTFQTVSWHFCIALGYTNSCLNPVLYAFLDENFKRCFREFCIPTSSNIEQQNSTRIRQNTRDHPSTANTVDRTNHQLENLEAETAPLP
# Cannabinoid receptor 2 (Homo sapiens), sequence (P34972 whole entry): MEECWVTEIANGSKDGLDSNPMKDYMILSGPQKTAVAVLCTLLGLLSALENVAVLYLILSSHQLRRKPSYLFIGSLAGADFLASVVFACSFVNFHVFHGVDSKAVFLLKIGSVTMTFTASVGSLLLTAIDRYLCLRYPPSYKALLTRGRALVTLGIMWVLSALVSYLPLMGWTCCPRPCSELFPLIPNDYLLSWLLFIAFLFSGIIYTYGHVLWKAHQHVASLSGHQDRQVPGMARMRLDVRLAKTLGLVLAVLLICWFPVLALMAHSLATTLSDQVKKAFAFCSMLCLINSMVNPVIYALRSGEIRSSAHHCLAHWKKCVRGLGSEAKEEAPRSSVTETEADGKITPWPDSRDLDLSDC
# Sigma non-opioid intracellular receptor 1 (Rattus norvegicus, UniProt Q9R0C9), sequence (Q9R0C9 whole entry): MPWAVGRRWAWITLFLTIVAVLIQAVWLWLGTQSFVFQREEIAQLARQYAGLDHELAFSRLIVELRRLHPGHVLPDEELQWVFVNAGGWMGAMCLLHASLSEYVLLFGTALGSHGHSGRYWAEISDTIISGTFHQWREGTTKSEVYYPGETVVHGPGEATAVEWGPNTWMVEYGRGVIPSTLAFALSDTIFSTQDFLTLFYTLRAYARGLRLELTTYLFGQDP
# Sigma non-opioid intracellular receptor 1 (Rattus norvegicus), sequence (Q9R0C9 whole entry): as above
# Delta-type opioid receptor (Homo sapiens), sequence (P41143 whole entry): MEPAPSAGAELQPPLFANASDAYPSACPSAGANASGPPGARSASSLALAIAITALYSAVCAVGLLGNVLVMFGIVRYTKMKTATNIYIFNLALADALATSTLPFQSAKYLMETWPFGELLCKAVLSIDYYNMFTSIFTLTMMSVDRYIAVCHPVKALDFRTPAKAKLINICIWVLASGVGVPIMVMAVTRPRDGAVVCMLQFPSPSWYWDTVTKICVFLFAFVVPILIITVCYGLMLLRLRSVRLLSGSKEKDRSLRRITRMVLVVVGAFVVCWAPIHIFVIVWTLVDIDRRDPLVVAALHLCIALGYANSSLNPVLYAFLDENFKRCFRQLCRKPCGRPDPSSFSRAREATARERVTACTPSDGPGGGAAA
smiles,measurement,setting,value
Cl.O=C(OCCN1CCOCC1)C1(c2ccccc2)CCCCC1,Activity,[1],Toxic
c1ccc(CCN2CCC3(CCN(CCc4ccccc4)C3)C2)cc1,Activity,[2],Toxic
same,Activity,[1],Toxic
same,Activity,[3],Dose-Dependent Effect
same,Activity,[4],inactive
same,Activity,[5],Toxic
O=[N+]([O-])c1ccc(N2CCC3(CCN(CCc4ccccc4)C3)C2)cc1 (stereo not given),Activity,[6],inactive
same,Activity,[3],Dose-Dependent Effect
same,Activity,"[3]; 0.5 h, at 10 to 40 mg/kg",100%
same,Activity,[7],Active
same,Activity,[5],50%
O=C(Cc1ccc(Cl)c(Cl)c1)N1CCC2(CCN(CCc3ccccc3)C2)C1 (stereo not given),Activity,[8],inactive
same,Activity,[3],Dose-Dependent Effect
same,Activity,"[3]; 0.5 h, at 10 to 40 mg/kg",100%
c1ccc(CCN2CCC3(CCN(c4ccccc4)C3)C2)cc1 (stereo not given),Activity,[2],Toxic
same,Activity,[1],Toxic
same,Activity,[3],Dose-Dependent Effect
same,Activity,[4],inactive
same,Activity,[5],Toxic
CN1CCN(CCc2ccc(Cl)c(Cl)c2)CC1,Activity,[8],inactive
C=CCN1CC[C@@]2(C)C[C@@H]1Cc1ccc(O)cc12,Ratio Ki,[9],5.8
CC(C)C[C@H](CN)CC(=O)O [PREGABALIN],Activity,[10],Toxic
c1ccc2c(c1)Nc1ccccc1S2 [PHENOTHIAZINE],Ki,[11],4.3 nM
c1ccc(CN2CCC3(CC2)OCC(c2ccccc2)CO3)cc1,Ki,[12],0.013 nM
same,Ki,[13],813 nM
N#Cc1ccc(N2CCC3(CCN(CCc4ccccc4)C3)C2)cc1 (stereo not given),Activity,[14],Active
same,inhibition,[15],< 50%
same,inhibition,[16],< 50%
same,Activity,[2],Toxic
same,inhibition,[17],< 50%
same,Activity,[3],Dose-Dependent Effect
same,Activity,"[3]; 0.5 h, at 10 to 40 mg/kg",100%
same,Activity,[18],inactive
same,inhibition,[19],< 50%
same,Activity,[20],Non-Toxic
same,inhibition,[21],< 50%
COC1Cc2ccccc2C2(CCC(N(C)CC3CCCCC3)CC2)O1 (stereo not given),Ki,[12],1.9 nM
same,Ki,[13],12 nM
c1ccc(CN2CCC3(CCc4ccccc4S3)CC2)cc1,Ki,[12],9.2 nM
same,Ki,[13],6.4 nM
